Reference: ChEMBL document CHEMBL1149790, “Synthesis of some novel thiourea derivatives obtained from 5-[(4-aminophenoxy)methyl]-4-alkyl/aryl-2,4-dihydro-3H-1,2,4-triazole-3-thiones and evaluation as antiviral/anti-HIV and anti-tuberculosis agents” (Eur J Med Chem, 2008)
≈ marks a conversion by molar mass, not a printed value.

Experiments:
Human alphaherpesvirus 1 [1] = assay: Antiviral activity against HSV1 KOS in human HEL cells assessed as reduction of virus-induced cytopathogenicity; assay type: functional; conditions: Human alphaherpesvirus 1, KOS
Outline: (§1)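 Confluent cell monolayers (E6SM, HEL, HeLa or Vero, per line) inoculated with 100 CCID50 virus; 1 h adsorption, residual virus removed, then incubated with compound at 400, 200, 100 … µg/ml. Cytopathicity scored once complete in untreated virus controls; MIC = concentration inhibiting virus-induced cytopathicity.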

Coxsackievirus B4 [2] = assay: Antiviral activity against Coxsackie virus B4 in african green monkey Vero cells assessed as reduction of virus-induced cytopathogenicity; assay type: functional; conditions: Enterovirus B; outline: as §1
[3] = tested on: Respiratory syncytial virus; assay: Antiviral activity against respiratory syncytial virus in human HeLa cells assessed as inhibition of virus-induced cytopathogenicity; assay type: functional; outline: as §1
Coxsackievirus B4 [4] = assay: Antiviral activity against Coxsackie virus B4 in human HeLa cells assessed as inhibition of virus-induced cytopathogenicity; assay type: functional; conditions: Enterovirus B; outline: as §1
Human alphaherpesvirus 2 [5] = assay: Antiviral activity against HSV2 G in human HEL cells assessed as reduction of virus-induced cytopathogenicity; assay type: functional; conditions: Human alphaherpesvirus 2, G; outline: as §1
[6] = tested on: Mammalian orthoreovirus 1; assay: Antiviral activity against Reo virus 1 in african green monkey Vero cells assessed as reduction of virus-induced cytopathogenicity; assay type: functional; outline: as §1
Sindbis virus = assay: Antiviral activity against Sindbis virus in african green monkey Vero cells assessed as reduction of virus-induced cytopathogenicity; assay type: functional; outline: as §1
Punta Toro virus = assay: Antiviral activity against Punta Toro virus in african green monkey Vero cells assessed as reduction of virus-induced cytopathogenicity; assay type: functional; outline: as §1
[7] = tested on: Vesicular stomatitis virus; assay: Antiviral activity against in Vesicular stomatitis virus in human HEL cells assessed as reduction of virus-induced cytopathogenicity; assay type: functional; outline: as §1
Human alphaherpesvirus 2 [8] = assay: Antiviral activity against HSV2 G in human E6SM cells assessed as reduction of virus-induced cytopathogenicity; assay type: functional; conditions: Human alphaherpesvirus 2, G; outline: as §1
[9] = Cytotoxicity against human MT4 cells by MTT assay; assay type: cell-based
Outline: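 Mock-infected MT-4 cells (6 × 10⁵ cells/ml) with serial five-fold compound dilutions in triplicate; MTT reduction read at 540 and 690 nm after 5 days, median OD of three wells; CC50 = concentration reducing OD540 of mock-infected control by 50%.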

[10] = Cytotoxicity against human HeLa cells; assay type: cell-based
Outline: (§2)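 Uninfected cell cultures exposed to test compounds alongside antiviral assays; minimum cytotoxic concentration (MCC) = concentration causing a microscopically detectable alteration of cell morphology.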

[11] = Cytotoxicity against human HEL cells assessed as alteration of cell morphology; assay type: cell-based; outline: as §2
Human alphaherpesvirus 1 [12] = assay: Antiviral activity against thymidine kinase deficient and acyclovir resistant HSV1 KOS in human E6SM cells assessed as reduction of virus-induced cytopathogenicity; assay type: functional; conditions: Human alphaherpesvirus 1, KOS; outline: as §1
Vero = assay: Cytotoxicity against african green monkey Vero cells; assay type: cell-based; conditions: chlorocebus sabaeus; outline: as §2
Human respirovirus 3 = assay: Antiviral activity against Parainfluenza 3 virus in african green monkey Vero cells assessed as reduction of virus-induced cytopathogenicity; assay type: functional; outline: as §1
Human alphaherpesvirus 1 [13] = assay: Antiviral activity against thymidine kinase deficient and acyclovir resistant HSV1 KOS in human HEL cells assessed as reduction of virus-induced cytopathogenicity; assay type: functional; conditions: Human alphaherpesvirus 1, KOS; outline: as §1
[14] = tested on: Vesicular stomatitis virus; assay: Antiviral activity against vesicular stomatitis virus in human HeLa cells assessed as inhibition of virus-induced cytopathogenicity; assay type: functional; outline: as §1
[15] = tested on: Vesicular stomatitis virus; assay: Antiviral activity against in Vesicular stomatitis virus in human E6SM cells assessed as reduction of virus-induced cytopathogenicity; assay type: functional; outline: as §1
[16] = tested on: Human immunodeficiency virus 2; assay: Antiviral activity against HIV2 ROD in human MT4 cells assessed as protection against virus-induced cytopathogenicity by MTT assay; assay type: functional, organism-based; set-up: Activity: concentration or dose not given beside the values; conditions: for IC50: Human immunodeficiency virus 2, ROD, MT4
Outline: (§3)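 MT-4 cells at 6 × 10⁵ cells/ml infected with HIV-1 IIIB or HIV-2 ROD at 100–300 CCID50; compounds in serial five-fold dilutions, triplicate mock- and virus-infected wells. MTT viability read at 540 and 690 nm after 5 days, median OD of three wells; EC50 = 50% protection from viral cytopathic effect.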

Human alphaherpesvirus 1 [17] = assay: Antiviral activity against HSV1 KOS in human E6SM cells assessed as reduction of virus-induced cytopathogenicity; assay type: functional; conditions: Human alphaherpesvirus 1, KOS; outline: as §1
[18] = tested on: Human immunodeficiency virus 1; assay: Antiviral activity against HIV1 3B in human MT4 cells assessed as protection against virus-induced cytopathogenicity by MTT assay; assay type: functional, organism-based; set-up: Activity: concentration or dose not given beside the values; conditions: for IC50: Human immunodeficiency virus 1, 3B, MT4; outline: as §3
[19] = Cytotoxicity against human E6SM cells; assay type: cell-based; conditions: E6SM cells; outline: as §2

Compound	MIC (Human alphaherpesvirus 1 [1]) [µg/mL]	MIC (Coxsackievirus B4 [2]) [µg/mL]	MIC [3] [µg/mL]	MIC (Coxsackievirus B4 [4]) [µg/mL]	MIC (Human alphaherpesvirus 2 [5]) [µg/mL]	MIC [6] [µg/mL]	MIC (Sindbis virus) [µg/mL]	MIC (Punta Toro virus) [µg/mL]	MIC [7] [µg/mL]	MIC (Human alphaherpesvirus 2 [8]) [µg/mL]	CC50 [9] [µg/mL]	MCC [10] [µg/mL]	MCC [11] [µg/mL]	MIC (Human alphaherpesvirus 1 [12]) [µg/mL]	Activity (Vero)	MIC (Human respirovirus 3) [µg/mL]	MIC (Human alphaherpesvirus 1 [13]) [µg/mL]	MIC [14] [µg/mL]	MIC [15] [µg/mL]	Activity [16] [%]	further results
C=CCn1c(-c2ccc(NC(=S)NC)cc2)n[nH]c1=S	240 (≈ 786 µM)	> 80	> 80	> 80	240 (≈ 786 µM)	> 80	> 80	> 80	> 80	240 (≈ 786 µM)	80.9 (≈ 265 µM)	400	400	240 (≈ 786 µM)	>= 80 ug ml-1	> 80	240 (≈ 786 µM)	> 80	> 80	0	IC50 [16]: > 80.9 µg/mL; MIC (Human alphaherpesvirus 1 [17]): 240 µg/mL (≈ 786 µM); Activity [18]: 9%; IC50 [18]: > 80.9 µg/mL; MCC [19]: 400 µg/mL
Cn1c(-c2ccc(NC(=S)Nc3ccccc3)cc2)n[nH]c1=S	> 80	> 80	> 16	> 16	> 80	> 80	> 80	> 80	> 80	> 80	42.8 (≈ 125 µM)	80	400	48 (≈ 141 µM)	400 µg/mL	> 80	48 (≈ 141 µM)	> 16	> 80	10	IC50 [16]: > 42.8 µg/mL; MIC (Human alphaherpesvirus 1 [17]): > 80 µg/mL; Activity [18]: 35%; IC50 [18]: > 42.8 µg/mL; MCC [19]: 400 µg/mL
C=CCNC(=S)Nc1ccc(-c2nnc(SCc3ccc(Cl)cc3Cl)n2-c2ccccc2)cc1	> 16	> 16	> 16	> 16	> 16	> 16	> 16	> 16	> 16	> 16	65.3 (≈ 124 µM)	80	≥ 16	> 16	>= 16 ug ml-1	> 16	> 16	> 16	> 16	0	IC50 [16]: > 65.3 µg/mL; MIC (Human alphaherpesvirus 1 [17]): > 16 µg/mL; Activity [18]: 1.5%; IC50 [18]: > 65.3 µg/mL; MCC [19]: ≥ 16 µg/mL
CNC(=S)Nc1ccc(-c2n[nH]c(=S)n2C)cc1	240 (≈ 859 µM)	> 80	> 80	> 80	240 (≈ 859 µM)	> 80	> 80	> 80	> 80	240 (≈ 859 µM)	80.3 (≈ 287 µM)	400	400	> 80	400 µg/mL	> 80	> 80	> 80	> 80	0	IC50 [16]: > 80.3 µg/mL; MIC (Human alphaherpesvirus 1 [17]): 240 µg/mL (≈ 859 µM); Activity [18]: 1%; IC50 [18]: > 80.3 µg/mL; MCC [19]: 400 µg/mL
S=C(Nc1ccccc1)Nc1ccc(-c2n[nH]c(=S)n2-c2ccccc2)cc1	> 80	> 16	> 80	> 80	> 80	> 16	> 16	> 16	> 80	> 80	28.6 (≈ 70.8 µM)	80	≥ 80	> 80	80 µg/mL	> 16	> 80	> 80	> 80	0	IC50 [16]: > 28.6 µg/mL; MIC (Human alphaherpesvirus 1 [17]): > 80 µg/mL; Activity [18]: 25%; IC50 [18]: > 28.6 µg/mL; MCC [19]: ≥ 80 µg/mL
